Experimental findings from ChEMBL document CHEMBL1143074, “Symplocamide A, a potent cytotoxin and chymotrypsin inhibitor from the marine Cyanobacterium Symploca sp” (J Nat Prod, 2008) are described below.

The source made the active and inactive calls. The calls are words filed in the database; no cut-off is given here.

Test [1] in a line: Inhibition of trypsin. In short, it runs like this:
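Trypsin (0.0023 mg/mL final, 2.75 BAEE U) was added to 0.45 mM BAEE in 64 mM NaH2PO4 pH 7.6 at 25 °C. Compound was premixed with substrate from a 1:2 EtOH dilution series (final 4.5 × 10-4 to 6.8 × 10^-6 M), against an EtOH blank. N-benzoyl-L-arginine formation was read at 253 nm for 5 min, and the 0.5–2 min interval was analyzed.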

Test [2] is described as follows: Inhibition of chymotrypsin at 10 uM.
Test [3] is described as follows: Inhibition of chymotrypsin. Summed up:
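Spectrophotometric assay: 0.0025 mg/mL chymotrypsin (0.0086 U) with 0.53 mM BTEE in 38 mM Tris-HCl pH 7.8, 53 mM CaCl2, 0.5 mM HCl and 32% MeOH at 25 °C. Inhibitor (from MeOH dilutions, final 6.25 × 10-5 to 7.5 × 10^-9 M) was equilibrated with substrate before enzyme addition. Absorbance at 256 nm was followed for 5 min, and the 0.5–1.5 min interval was analyzed.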

In test [4] the test system is NCI-H460. In words: Cytotoxicity against human H460 cells. The test is classed as functional, cell-based.
The nature of test [5]: Cytotoxicity against mouse Neuro2a cells. The test is classed as functional, cell-based. As to conditions: N2a.
For test [6], the system named is Plasmodium falciparum. In words: Antiparasitic activity against chloroquine-resistant Plasmodium falciparum W2 in microfluorimetric assay. The test is classed as functional, organism-based.
Test [7] has as its system Trypanosoma cruzi. In words: Antiparasitic activity against Trypanosoma cruzi C4 clone. The test is classed as functional, organism-based.
The subject of test [8] is Leishmania donovani. In words: Antiparasitic activity against Leishmania donovani LD-1S/MHOM/SD/00-strain 1S. The test is classed as functional, organism-based.

`CC[C@@H](C)[C@@H]1NC(=O)[C@H](Cc2ccccc2)N(C)C(=O)[C@H]([C@@H](C)CC)N2C(=O)[C@H](CC[C@H]2O)NC(=O)[C@H](CCCCN)NC(=O)[C@@H](NC(=O)[C@@H](CCc2ccccc2)NC(=O)[C@@H](COS(=O)(=O)O)OC)[C@@H](C)OC1=O` [OSCILLAPEPTIN F] displayed a 50% inhibitory concentration (IC50) in test [1] of 180 nM. The result in test [2] was inactive.
With `CCCC(=O)N[C@@H](CCC(N)=O)C(=O)N[C@@H]1C(=O)N[C@@H](CCCNC(N)=O)C(=O)N[C@H]2CC[C@@H](O)N(C2=O)[C@@H]([C@@H](C)CC)C(=O)N(C)[C@@H](Cc2ccc(OC)c(Br)c2)C(=O)N[C@@H](C(C)C)C(=O)O[C@@H]1C` [SYMPLOCAMIDE A], the half-inhibitory concentration (IC50) in test [1] is 80200 nM; in test [3] it was 380 nM; in test [4] it was 40 nM; in test [5], 29 nM; in test [6], 950 nM; in test [7], greater than 9500 nM. In test [8], this compound yielded a 50% inhibitory concentration (IC50) greater than 9500 nM.
